Test results: ChEMBL document CHEMBL1126749, “Synthesis and structure-activity relationships of nonpeptide, potent triazolone-based angiotensin II receptor antagonists” (J Med Chem, 1993)

Experiments:
[1] = target: Angiotensin II receptor (Oryctolagus cuniculus); test: Antagonism of angiotensin-II mediated contraction of rabbit aortic rings expressed as pA2 (in vitro)
[2] = target: T1, Type-1 angiotensin II receptor B (Rattus norvegicus, UniProt P29089); test: Inhibition of [125I]angiotensin-II binding to the angiotensin II receptor type 1 in rat uterine membranes; format: cell membranes, Membrane
T1 sequence (P29089 whole entry): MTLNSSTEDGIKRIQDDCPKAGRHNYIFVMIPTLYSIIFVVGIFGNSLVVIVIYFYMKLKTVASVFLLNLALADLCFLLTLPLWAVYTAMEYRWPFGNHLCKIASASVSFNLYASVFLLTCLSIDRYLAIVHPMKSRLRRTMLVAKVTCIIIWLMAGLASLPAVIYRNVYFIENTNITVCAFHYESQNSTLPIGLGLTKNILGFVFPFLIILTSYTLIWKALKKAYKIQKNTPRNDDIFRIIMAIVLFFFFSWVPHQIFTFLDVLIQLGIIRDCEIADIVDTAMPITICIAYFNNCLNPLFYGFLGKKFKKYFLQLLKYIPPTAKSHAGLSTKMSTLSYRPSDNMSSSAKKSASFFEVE

Rattus norvegicus = test: In vivo inhibition of pressor response to AII in rats following intragastric administration; format: functional; settings: po, read-out: ID50 (the source's name)
Method in brief: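 Male Sprague-Dawley rats anesthetized with methohexital 30 mg/kg ip. Femoral artery and vein catheterized, restrained, and allowed 3 h recovery. Arterial pressure recorded continuously, 1 h baseline, then AII infused at 50 ng/kg/min iv. Compound given intragastrically at 1-10 mg/kg. Change in mean arterial pressure compared at time points before and after dosing.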

| Compound | pA2 [1] | IC50 [2] [nM] | ED50 (Rattus norvegicus) [mg/kg] |
| --- | --- | --- | --- |
| CCCCc1nn(CC(=O)C23C[C@H]4C[C@@H](C2)C[C@@H](C3)C4)c(=O)n1Cc1ccc(-c2ccccc2-c2nn[nH]n2)cc1 | 8.1 | 25 |  |
| CCCCc1nn(CC(OCC)c2ccccc2)c(=O)n1Cc1ccc(-c2ccccc2-c2nn[nH]n2)cc1 (stereo not given) |  | 15 |  |
| CCCCc1nn(CC(OC)c2ccccc2)c(=O)n1Cc1ccc(-c2ccccc2-c2nn[nH]n2)cc1 (stereo not given) | 7.8 | 12 |  |
| CCCCc1nn(CC(O)c2ccccc2)c(=O)n1Cc1ccc(-c2ccccc2-c2nn[nH]n2)cc1 (stereo not given) | 8.3 | 3.6 |  |
| CCCCc1nn(C(Cc2ccccc2)C(=O)c2ccccc2)c(=O)n1Cc1ccc(-c2ccccc2-c2nn[nH]n2)cc1 (stereo not given) |  | 5800 |  |
| CCCCc1nn(CC(OCC(=O)O)c2ccccc2)c(=O)n1Cc1ccc(-c2ccccc2-c2nn[nH]n2)cc1 (stereo not given) |  | 30 |  |
| CCCCc1nn(C(CC(=O)OCC)C(=O)c2ccccc2)c(=O)n1Cc1ccc(-c2ccccc2-c2nn[nH]n2)cc1 (stereo not given) | 7.8 | 36 |  |
| CCCCc1nn(CCc2ccccc2)c(=O)n1Cc1ccc(-c2ccccc2-c2nn[nH]n2)cc1 | 9.8 | 3.1 |  |
| CCCCc1nn(CC(=O)c2cc(OC)ccc2OC)c(=O)n1Cc1ccc(-c2ccccc2-c2nn[nH]n2)cc1 | 8 | 21 |  |
| CCCCc1nn(Cc2ccccc2)c(=O)n1Cc1ccc(-c2ccccc2-c2nn[nH]n2)cc1 | 8.1 | 16 |  |
| CCCCc1nn(CCCCC(=O)OC)c(=O)n1Cc1ccc(-c2ccccc2-c2nn[nH]n2)cc1 |  | 4.4 |  |
| CCCCc1nn(CC(OCC(=O)OCC)c2ccccc2)c(=O)n1Cc1ccc(-c2ccccc2-c2nn[nH]n2)cc1 (stereo not given) | 8.3 | 180 |  |
| CCCCc1nn(CC(=O)O)c(=O)n1Cc1ccc(-c2ccccc2-c2nn[nH]n2)cc1 | 7.8 | 91 |  |
| CCCCc1nn(CCCCCC(=O)O)c(=O)n1Cc1ccc(-c2ccccc2-c2nn[nH]n2)cc1 | 8.7 | 17 |  |
| CCCCc1nn(CCCC)c(=O)n1Cc1ccc(-c2ccccc2C(=O)O)cc1 | 7 | 101 |  |
| CCCCc1nn(C(C)(C)C(=O)c2ccccc2)c(=O)n1Cc1ccc(-c2ccccc2-c2nn[nH]n2)cc1 | 7.7 | 43 |  |
| CCCCc1nnc(O)n1Cc1ccc(-c2ccccc2-c2nn[nH]n2)cc1 | 7.1 | 42 |  |
| CCCCc1nnc(O)n1Cc1ccc(-c2ccccc2C(=O)O)cc1 | 5.5 | 1500 |  |
| CCCCc1nn(Cc2ccc3ccccc3c2)c(=O)n1Cc1ccc(-c2ccccc2-c2nn[nH]n2)cc1 | 6.5 | 280 |  |
| CCCCc1nn(CCCC)c(=O)n1Cc1ccc(-c2ccccc2-c2nnn[nH]2)cc1 |  | 5.1 | 2.1 |
| CCCCc1nn(C(C)CC)c(=O)n1Cc1ccc(-c2ccccc2-c2nn[nH]n2)cc1 (stereo not given) | 8.7 | 10 |  |

Further compounds by falling IC50 [2], results first:

| pA2 [1] | IC50 [2] [nM] | Compound | ED50 (Rattus norvegicus) [mg/kg] |
| --- | --- | --- | --- |
|  | 290 | CCCCc1nn(C/C=C/c2ccccc2)c(=O)n1Cc1ccc(-c2ccccc2-c2nn[nH]n2)cc1 |  |
| 7.7 | 280 | CCCCc1nn(CC(OCc2ccccc2)c2ccccc2)c(=O)n1Cc1ccc(-c2ccccc2-c2nn[nH]n2)cc1 (stereo not given) |  |
| 8.5 | 170 | CCCCCCCCn1nc(CCCC)n(Cc2ccc(-c3ccccc3-c3nn[nH]n3)cc2)c1=O |  |
| 8.1 | 45 | CCCCc1nn(CC(OCCC)c2ccccc2)c(=O)n1Cc1ccc(-c2ccccc2-c2nn[nH]n2)cc1 (stereo not given) |  |
| 7.9 | 35 | CCCCc1nn(CCC(C)CC(C)(C)C)c(=O)n1Cc1ccc(-c2ccccc2-c2nn[nH]n2)cc1 (stereo not given) |  |
| 8.1 | 22 | CCCCc1nn(CC(O)c2cc(OC)ccc2OC)c(=O)n1Cc1ccc(-c2ccccc2-c2nn[nH]n2)cc1 (stereo not given) |  |
|  | 20 | CCCCc1nn(C(C)C)c(=O)n1Cc1ccc(-c2ccccc2-c2nnn[nH]2)cc1 |  |
| 7.9 | 18 | CCCCc1nn(CCC2CCCCC2)c(=O)n1Cc1ccc(-c2ccccc2-c2nn[nH]n2)cc1 |  |
| 8 | 18 | CCCCc1nn(CCCc2ccccc2)c(=O)n1Cc1ccc(-c2ccccc2-c2nn[nH]n2)cc1 |  |
| 7.1 | 16 | CCCCc1nn(CC(=O)OC(C)(C)C)c(=O)n1Cc1ccc(-c2ccccc2-c2nn[nH]n2)cc1 |  |
| 8.2 | 15 | CCCCc1nn(CCC)c(=O)n1Cc1ccc(-c2ccccc2-c2nn[nH]n2)cc1 |  |
|  | 15 | CCCCc1nn(CC2CC2)c(=O)n1Cc1ccc(-c2ccccc2-c2nn[nH]n2)cc1 |  |
| 8 | 12 | CCCCc1nn(CCCCC(=O)O)c(=O)n1Cc1ccc(-c2ccccc2-c2nn[nH]n2)cc1 |  |
| 7.6 | 9.8 | CCCCc1nn(CCCCCC(=O)OCC)c(=O)n1Cc1ccc(-c2ccccc2-c2nn[nH]n2)cc1 |  |
| 7.8 | 9 | CCCCc1nn(CC(=O)OCC)c(=O)n1Cc1ccc(-c2ccccc2-c2nn[nH]n2)cc1 |  |
| 8.9 | 8.7 | CCCCCCn1nc(CCCC)n(Cc2ccc(-c3ccccc3-c3nn[nH]n3)cc2)c1=O |  |
|  | 7.9 | CCCCc1nn(CC(=O)c2ccccc2)c(=O)n1Cc1ccc(-c2ccccc2-c2nn[nH]n2)cc1 |  |
| 9 | 5.6 | CCCCCn1nc(CCCC)n(Cc2ccc(-c3ccccc3-c3nn[nH]n3)cc2)c1=O |  |
